From ChEMBL document CHEMBL2407075, “Sulphonamido-quinoxalines: search for anticancer agent” (Eur J Med Chem, 2013)

Legend:
Assay type in all cases: functional
SR = assay: Growth inhibition of human SR cells assessed as cell growth at 10^-4 M after 48 hrs by sulforhodamine B assay; conditions: read-out: Activity
MDA-MB-231 = assay: Growth inhibition of human MDA-MB-231 cells assessed as cell growth at 10^-4 M after 48 hrs by sulforhodamine B assay; conditions: MDA-MB-231, 48 h, read-out: Activity
SF-268 [1] = assay: Growth inhibition of human SF268 cells assessed as cell growth at 10^-4 M after 48 hrs by sulforhodamine B assay; conditions: SF-268, 48 h, read-out: Activity
LOX IMVI = assay: Growth inhibition of human LOXIMVI cells assessed as cell growth at 10^-7 M after 48 hrs by sulforhodamine B assay; conditions: read-out: Activity
SF-268 [2] = assay: Growth inhibition of human SF268 cells assessed as cell growth at 10^-6 M after 48 hrs by sulforhodamine B assay; conditions: SF-268, 48 h, read-out: Activity
A498 = assay: Growth inhibition of human A498 cells assessed as cell growth at 10^-5 M after 48 hrs by sulforhodamine B assay; conditions: A498, 48 h, read-out: Activity
Method in brief: (§1)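 Five-dose NCI-60 run (0.01, 0.1, 1, 10 and 100 µM, as 10-fold dilutions from a DMSO stock made at 400× the top final level). Cells were grown in RPMI 1640 with 5% FBS and 2 mM glutamine and plated for 24 h. They were then exposed for 48 h at 37 °C and 5% CO2. TCA fixation was followed by SRB staining with A515 read-out. Percent growth was taken relative to time-zero and control plates.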

IGROV-1 = assay: Growth inhibition of human IGROV1 cells assessed as cell growth at 10^-6 M after 48 hrs by sulforhodamine B assay; conditions: IGROV-1, 48 h, read-out: Activity
Method in brief: (§2)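 Five-dose screen at NCI. Cells in RPMI 1640 with 5% FBS and 2 mM L-glutamine, seeded at 5000–40,000 cells/well and grown 24 h at 37 °C, 5% CO2 before dosing, with time-zero plates TCA-fixed. Drug diluted from DMSO stock to 0.01, 0.1, 1, 10 and 100 µM final, 48 h. Cells fixed with cold TCA (10% final), stained with 0.4% SRB and read at 515 nm. Percent growth from Tz, control and test absorbances; GI50, TGI and LC50 from dose-response curves.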

OVCAR-3 [3] = assay: Growth inhibition of human OVCAR3 cells assessed as cell growth at 10^-4 M after 48 hrs by sulforhodamine B assay; conditions: OVCAR-3, 48 h, read-out: Activity
OVCAR-3 [4] = assay: Growth inhibition of human OVCAR3 cells assessed as cell growth at 10^-6 M after 48 hrs by sulforhodamine B assay; conditions: OVCAR-3, 48 h, read-out: Activity
786-0 = assay: Growth inhibition of human 786-0 cells assessed as cell growth at 10^-4 M after 48 hrs by sulforhodamine B assay; conditions: 786-0, 48 h, read-out: Activity; method in brief: as §1
[5] = Growth inhibition of human NCI-ADR-RES cells assessed as cell growth at 10^-8 M after 48 hrs by sulforhodamine B assay; conditions: read-out: Activity
SK-MEL-28 = assay: Growth inhibition of human SK-MEL-28 cells assessed as cell growth at 10^-5 M after 48 hrs by sulforhodamine B assay; conditions: SK-MEL-28, 48 h, read-out: Activity
A549 = assay: Growth inhibition of human A549/ATCC cells assessed as cell growth at 10^-4 M after 48 hrs by sulforhodamine B assay; conditions: A549, 48 h, read-out: Activity; method in brief: as §1
[6] = Growth inhibition of human EKVX cells assessed as cell growth at 10^-5 M after 48 hrs by sulforhodamine B assay; conditions: read-out: Activity; method in brief: as §2
SNB-19 = assay: Growth inhibition of human SNB19 cells assessed as cell growth at 10^-4 M after 48 hrs by sulforhodamine B assay; conditions: SNB-19, 48 h, read-out: Activity
SK-MEL-5 = assay: Growth inhibition of human SK-MEL-5 cells assessed as cell growth at 10^-6 M after 48 hrs by sulforhodamine B assay; conditions: SK-MEL-5, 48 h, read-out: Activity
SK-OV-3 = assay: Growth inhibition of human SKOV3 cells assessed as cell growth at 10^-8 M after 48 hrs by sulforhodamine B assay; conditions: SK-OV-3, 48 h, read-out: Activity
OVCAR-4 = assay: Growth inhibition of human OVCAR4 cells assessed as cell growth at 10^-4 M after 48 hrs by sulforhodamine B assay; conditions: OVCAR-4, 48 h, read-out: Activity
[7] = Growth inhibition of human NCI-ADR-RES cells assessed as cell growth at 10^-6 M after 48 hrs by sulforhodamine B assay; conditions: read-out: Activity
MDA-MB-435 = assay: Growth inhibition of human MDA-MB-435 cells after 48 hrs by sulforhodamine B assay; conditions: MDA-MB-435, 48 h, read-out: LC50 (the source's name)
Method in brief: (§3)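 Adherent cells in RPMI 1640 with 5% FBS and 2 mM L-glutamine were plated at 5000–40,000 cells/well and grown 24 h. Five concentrations (0.01–100 µM, DMSO stock) were added for 48 h at 37 °C. Cells were fixed with cold TCA (10% final) and stained with SRB, read at 515 nm. GI50 came from log concentration–growth curves against time-zero and control plates.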

HCT-116 = assay: Growth inhibition of human HCT116 cells assessed as cell growth at 10^-5 M after 48 hrs by sulforhodamine B assay; conditions: HCT-116, 48 h, read-out: Activity; method in brief: as §2
MCF7 = assay: Growth inhibition of human MCF7 cells after 48 hrs by sulforhodamine B assay; conditions: MCF7, 48 h; for CC50: read-out: LC50 (the source's name); method in brief: as §3
BT-549 = assay: Growth inhibition of human BT549 cells assessed as cell growth at 10^-7 M after 48 hrs by sulforhodamine B assay; conditions: BT-549, 48 h, read-out: Activity; method in brief: as §1
SF-539 = assay: Growth inhibition of human SF539 cells assessed as cell growth at 10^-4 M after 48 hrs by sulforhodamine B assay; conditions: SF-539, 48 h, read-out: Activity
M14 = assay: Growth inhibition of human M14 cells after 48 hrs by sulforhodamine B assay; conditions: M14, 48 h, read-out: LC50 (the source's name); method in brief: as §3
UACC-62 = assay: Growth inhibition of human UACC62 cells assessed as cell growth at 10^-8 M after 48 hrs by sulforhodamine B assay; conditions: UACC-62, 48 h, read-out: Activity
NCI-H322M [8] = assay: Growth inhibition of human NCI-H322M cells assessed as cell growth at 10^-8 M after 48 hrs by sulforhodamine B assay; conditions: read-out: Activity
NCI-H322M [9] = assay: Growth inhibition of human NCI-H322M cells assessed as cell growth at 10^-4 M after 48 hrs by sulforhodamine B assay; conditions: read-out: Activity
Malme-3M = assay: Growth inhibition of human MALME-3M cells after 48 hrs by sulforhodamine B assay; conditions: read-out: LC50 (the source's name); method in brief: as §3
SN12C = assay: Growth inhibition of human SN12C cells assessed as cell growth at 10^-5 M after 48 hrs by sulforhodamine B assay; conditions: read-out: Activity
OVCAR-3 [10] = assay: Growth inhibition of human OVCAR3 cells after 48 hrs by sulforhodamine B assay; conditions: OVCAR-3, 48 h; for CC50: read-out: LC50 (the source's name); method in brief: as §3

| SMILES | growth at 100 µM (SR) [%] | growth at 100 µM (MDA-MB-231) [%] | growth at 100 µM (SF-268 [1]) [%] | growth at 0.1 µM (LOX IMVI) [%] | growth at 1 µM (SF-268 [2]) [%] | growth at 10 µM (A498) [%] | growth at 1 µM (IGROV-1) [%] | growth at 100 µM (OVCAR-3 [3]) [%] | growth at 1 µM (OVCAR-3 [4]) [%] | growth at 100 µM (786-0) [%] | growth at 0.01 µM [5] [%] | growth at 10 µM (SK-MEL-28) [%] | growth at 100 µM (A549) [%] | growth at 10 µM [6] [%] | growth at 100 µM (SNB-19) [%] | growth at 1 µM (SK-MEL-5) [%] | growth at 0.01 µM (SK-OV-3) [%] | growth at 100 µM (OVCAR-4) [%] | growth at 1 µM [7] [%] | CC50 (MDA-MB-435) [µM] | further results |
| --- | --- | --- | --- | --- | --- | --- | --- | --- | --- | --- | --- | --- | --- | --- | --- | --- | --- | --- | --- | --- | --- |
| O=S(=O)(Nc1ccc(Cl)cc1)c1ccc2nc(-c3ccccc3)c(-c3ccccc3)nc2c1 | 50 | 54 | 76 | 99 | 93 | -5 | 93 | 65 | 94 | 75 | 99 | 21 | 73 | -7 | 83 | 83 | 95 | 52 | 89 | > 100 | growth at 10 µM (HCT-116): 1%; CC50 (MCF7): > 100 µM; growth at 0.1 µM (BT-549): 81%; growth at 100 µM (SF-539): 73%; CC50 (M14): > 100 µM; growth at 0.01 µM (UACC-62): 95%; growth at 0.01 µM (NCI-H322M [8]): 93%; growth at 100 µM (NCI-H322M [9]): 88%; CC50 (Malme-3M): > 100 µM; growth at 10 µM (SN12C): 21%; CC50 (OVCAR-3 [10]): > 100 µM |
| O=S(=O)(Nc1ccccn1)c1ccc2nc(-c3ccccc3)c(-c3ccccc3)nc2c1 | 18 | 41 | 64 | 97 | 99 | -8 | 102 | 45 | 92 | 50 | 101 | 19 | 51 | -2 | 62 | 78 | 97 | 21 | 84 | > 100 | growth at 10 µM (HCT-116): 1%; GI50 (MCF7): 2.18 µM; CC50 (MCF7): > 100 µM; growth at 0.1 µM (BT-549): 81%; growth at 100 µM (SF-539): 54%; CC50 (M14): > 100 µM; growth at 0.01 µM (UACC-62): 92%; growth at 0.01 µM (NCI-H322M [8]): 96%; growth at 100 µM (NCI-H322M [9]): 65%; CC50 (Malme-3M): > 100 µM; growth at 10 µM (SN12C): 26%; GI50 (OVCAR-3 [10]): 2.17 µM; CC50 (OVCAR-3 [10]): > 100 µM |
